Assay results taken from ChEMBL document CHEMBL3994609, “Model-Based Discovery of Synthetic Agonists for the Zn2+-Sensing G-Protein-Coupled Receptor 39 (GPR39) Reveals Novel Biological Functions” (J Med Chem, 2017).
Calls of active or inactive are those of the source. The calls are words filed in the database; no cut-off is given here.

Assays:
[1] = Apparent permeability from apical to basolateral side in human Caco2 cells by LC-MS/MS analysis; format: ADME, cell-based; conditions: Caco-2
[2] = Increase in CGRP-induced somatostatin release in primary gastric mucosal cells isolated from GPR39 deficient C57BL/6 mouse at 1 uM in presence of 10 uM of Zn2+ measured after 4 hrs by radioimmunoassay relative to control; format: functional, Primary gastric mucosal cell; conditions: in the assay text read “C57BL/6 mouse” for “GPR39 deficient C57BL/6 mouse”
[3] = biological target: T1, G-protein coupled receptor 39 (Mus musculus) (UniProt Q5U431); assay: Agonist activity at GPR39 in primary gastric mucosal cells isolated from C57BL/6 mouse assessed as inhibition of basal ghrelin secretion at 1 uM in presence of 10 uM of Zn2+ measured after 4 hrs by ELISA relative to basal level
T1 sequence (whole entry): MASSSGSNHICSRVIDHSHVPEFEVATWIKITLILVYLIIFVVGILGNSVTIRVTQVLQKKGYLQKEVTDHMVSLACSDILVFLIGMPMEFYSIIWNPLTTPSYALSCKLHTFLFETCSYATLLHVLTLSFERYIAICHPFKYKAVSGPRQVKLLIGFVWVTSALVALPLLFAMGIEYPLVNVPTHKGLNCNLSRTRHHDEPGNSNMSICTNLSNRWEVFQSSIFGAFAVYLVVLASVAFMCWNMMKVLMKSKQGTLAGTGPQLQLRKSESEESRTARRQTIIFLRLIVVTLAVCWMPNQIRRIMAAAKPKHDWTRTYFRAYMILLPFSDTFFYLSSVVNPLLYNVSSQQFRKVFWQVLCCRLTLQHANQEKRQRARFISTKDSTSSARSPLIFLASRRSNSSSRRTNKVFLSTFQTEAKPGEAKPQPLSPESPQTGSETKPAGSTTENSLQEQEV

[4] = biological target: Neuromedin-U receptor 2 (Homo sapiens) (UniProt Q9GZQ4); assay: Agonist activity at human NMU2 receptor assessed as myo-[2-3H]inositol phosphate accumulation in presence of 10 uM Zn2+ measured after 75 mins by scintillation proximity assay; format: functional
Chain of Neuromedin-U receptor 2 (Homo sapiens) (Q9GZQ4 whole entry): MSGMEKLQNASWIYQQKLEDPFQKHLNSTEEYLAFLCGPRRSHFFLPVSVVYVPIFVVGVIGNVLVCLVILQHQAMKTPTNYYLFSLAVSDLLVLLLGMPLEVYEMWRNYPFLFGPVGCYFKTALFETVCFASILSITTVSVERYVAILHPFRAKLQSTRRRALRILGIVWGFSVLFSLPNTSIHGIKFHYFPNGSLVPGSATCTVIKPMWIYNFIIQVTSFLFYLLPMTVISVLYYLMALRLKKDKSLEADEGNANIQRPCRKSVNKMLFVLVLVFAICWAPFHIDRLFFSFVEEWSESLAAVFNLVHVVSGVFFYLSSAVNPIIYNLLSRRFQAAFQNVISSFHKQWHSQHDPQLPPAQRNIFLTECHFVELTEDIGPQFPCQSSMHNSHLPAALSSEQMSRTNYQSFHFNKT

Pancreatic islet = assay: Induction of glucose-stimulated insulin release in mouse pancreatic islets at 1 uM pretreated for 24 hrs followed by glucose addition measured after 30 mins; format: functional, cell-based
Outline: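 Islets isolated from GPR39-deficient mice and wild-type littermates on five independent days, 2 to 3 mice per day; insulin secretion measured with vehicle or 1 μM compound.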

[5] = biological target: T2, G-protein coupled receptor 39 (Homo sapiens, UniProt O43194); assay: Agonist activity at human GPR39 expressed in HEK293 cells co-expressing Galphaq assessed as myo-[2-3H]inositol phosphate accumulation measured after 75 mins by scintillation proximity assay; format: functional, cell-based
T2 sequence (O43194 whole entry): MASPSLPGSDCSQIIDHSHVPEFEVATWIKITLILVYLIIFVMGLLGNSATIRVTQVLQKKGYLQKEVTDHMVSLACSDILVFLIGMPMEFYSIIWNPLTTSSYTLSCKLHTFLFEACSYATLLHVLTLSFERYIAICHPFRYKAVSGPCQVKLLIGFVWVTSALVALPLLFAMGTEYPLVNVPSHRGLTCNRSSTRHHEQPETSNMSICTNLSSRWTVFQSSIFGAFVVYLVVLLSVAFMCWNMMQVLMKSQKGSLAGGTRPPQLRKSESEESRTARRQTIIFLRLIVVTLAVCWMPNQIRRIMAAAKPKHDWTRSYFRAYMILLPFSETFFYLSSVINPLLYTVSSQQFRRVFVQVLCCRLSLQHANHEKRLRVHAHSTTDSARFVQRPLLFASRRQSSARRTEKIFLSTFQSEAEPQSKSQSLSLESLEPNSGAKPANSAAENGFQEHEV

[6] = biological target: T3, C-C chemokine receptor type 1 (Homo sapiens) (UniProt P32246); assay: Agonist activity at full length human CCR1 assessed as myo-[2-3H]inositol phosphate accumulation measured after 75 mins by scintillation proximity assay; format: functional
T3 sequence (whole entry): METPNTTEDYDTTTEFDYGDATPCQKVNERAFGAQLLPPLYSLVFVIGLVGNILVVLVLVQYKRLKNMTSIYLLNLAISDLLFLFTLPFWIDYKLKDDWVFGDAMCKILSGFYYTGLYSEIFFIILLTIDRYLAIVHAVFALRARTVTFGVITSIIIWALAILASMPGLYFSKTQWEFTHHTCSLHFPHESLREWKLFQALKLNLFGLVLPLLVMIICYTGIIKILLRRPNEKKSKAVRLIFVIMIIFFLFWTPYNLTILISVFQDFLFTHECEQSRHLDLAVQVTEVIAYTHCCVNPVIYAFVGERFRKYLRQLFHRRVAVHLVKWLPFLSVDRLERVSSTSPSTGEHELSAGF

[7] = biological target: T2, G-protein coupled receptor 39; assay: Agonist activity at human GPR39 expressed in HEK293 cells co-expressing Galphaq assessed as myo-[2-3H]inositol phosphate accumulation in presence of 10 uM Zn2+ measured after 75 mins by scintillation proximity assay; format: functional, cell-based
[8] = biological target: T4, G-protein coupled receptor 39 (Homo sapiens) (UniProt O43194); assay: Agonist activity at GPR39 (unknown origin) expressed in COS7 cells co-expressing Galphas assessed as increase in intracellular cAMP level measured after 30 mins by chemiluminescence assay; format: functional, cell-based
T4 sequence (whole entry): T2 sequence (O43194 whole entry)

[9] = biological target: T1, G-protein coupled receptor 39 (Mus musculus); assay: Agonist activity at GPR39 in primary gastric mucosal cells isolated from C57BL/6 mouse assessed as myo-[2-3H]inositol phosphate accumulation in presence of 10 uM Zn2+ measured after 75 mins by scintillation proximity assay; format: functional
Outline: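 Primary murine gastric mucosal cell cultures stimulated with ligand plus 10 μM Zn2+; inositol phosphate turnover read out as for the transfected-cell IP accumulation assay.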

[10] = biological target: Growth hormone secretagogue receptor type 1 (Homo sapiens) (UniProt Q92847); assay: Agonist activity at human ghrelin receptor ([…]) assessed as myo-[2-3H]inositol phosphate accumulation measured after 75 mins by scintillation proximity assay; format: functional
Chain of Growth hormone secretagogue receptor type 1 (Homo sapiens) (Q92847 whole entry): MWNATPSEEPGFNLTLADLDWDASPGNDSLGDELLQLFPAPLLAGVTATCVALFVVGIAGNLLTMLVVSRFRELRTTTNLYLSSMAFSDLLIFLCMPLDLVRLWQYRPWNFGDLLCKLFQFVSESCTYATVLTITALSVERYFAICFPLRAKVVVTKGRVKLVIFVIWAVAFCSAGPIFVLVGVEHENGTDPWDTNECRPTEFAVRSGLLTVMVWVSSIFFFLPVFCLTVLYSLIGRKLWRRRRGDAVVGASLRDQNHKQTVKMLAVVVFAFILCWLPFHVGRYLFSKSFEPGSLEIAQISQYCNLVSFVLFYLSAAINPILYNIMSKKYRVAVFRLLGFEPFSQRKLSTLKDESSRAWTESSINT

[11] = biological target: T4, G-protein coupled receptor 39 (Homo sapiens); assay: (§1) Agonist activity at GPR39 (unknown origin) expressed in COS7 cells co-expressing Galphas assessed as increase in intracellular cAMP level in presence of 3 uM Zn2+ measured after 30 mins by chemiluminescence assay; format: functional, cell-based
[12] = biological target: T2, G-protein coupled receptor 39; assay: as §1; format: functional, cell-based
[13] = biological target: T1, G-protein coupled receptor 39 (Mus musculus); assay: Agonist activity at GPR39 in primary gastric mucosal cells isolated from C57BL/6 mouse assessed as inhibition of isoproterenol-induced ghrelin secretion at 1 uM in presence of 10 uM of Zn2+ and somatostatin receptor antagonist BIM-23627 measured after 4 hrs by ELISA
Outline: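 Primary gastric mucosal cell cultures from mice, incubated the day after preparation with ligands at 1 μM with 10 μM Zn2+ (with or without a somatostatin receptor antagonist) in triplicate for 4 h. Acyl-ghrelin in supernatant measured by ELISA, expressed as percent of medium-alone cells; n=5–7; unpaired t-test with Welch's correction versus vehicle.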

[14] = biological target: C-C chemokine receptor type 5 (Macaca mulatta) (UniProt P61813); assay: Agonist activity at full length monkey CCR5 assessed as myo-[2-3H]inositol phosphate accumulation in presence of 10 uM Zn2+ measured after 75 mins by scintillation proximity assay; format: functional
[15] = Half life in human liver microsomes at 3 uM measured by LC-MS/MS analysis; format: ADME, microsome
[16] = Intrinsic clearance in human liver microsomes assessed per mg protein at 3 uM measured after 45 mins by LC-MS/MS analysis; format: ADME, microsome; conditions: read-out: CLH

Papp A→B [1]: 25 ×10⁻⁶ cm/s
inhibition [3]: 79%
Activity [4]: inactive
EC50 [5]: 280 nM
Activity [6]: inactive
EC50 [7]: 9 nM
Activity [8]: inactive
Activity [9]: Dose-dependent effect
Activity [10]: inactive
Activity [11]: Dose-dependent effect
EC50 [12]: 17 nM
inhibition [13]: inactive
Activity [14]: inactive
half-life at 3 µM [15]: 58 min
microsomal CLint at 3 µM [16]: 23.7 µL/min/mg
SMILES: Cc1nn(-c2ncnc3nc[nH]c23)c2c1C(c1ccc(F)cc1Cl)CC(=O)N2 (configuration not stated)
Activity [2]: 53%
Activity (Pancreatic islet): inactive
